Substitutions are numbered along the chain they refer to. Entries after “also recorded” stand apart in the source; their conditions may differ.
Experiments:
Format in all cases: cell-based, C. elegans
[1] = target: GluClβ homomeric receptor, wild type (Caenorhabditis elegans, UniProt Q17328); experiment: two-electrode voltage clamp, Xenopus laevis oocytes; conditions: glutamate
[2] = system: GluClβ homomeric receptor, wild type; experiment: as above; conditions: high expressing mutants of GluClβ
GluClβ A17′G = GluClβ A17′G (Caenorhabditis elegans, UniProt Q17328, A294G); experiment: two-electrode voltage clamp, Xenopus laevis oocytes; conditions: glutamate
Sequence of GluClβ A17′G (Q17328 23-434 A294G): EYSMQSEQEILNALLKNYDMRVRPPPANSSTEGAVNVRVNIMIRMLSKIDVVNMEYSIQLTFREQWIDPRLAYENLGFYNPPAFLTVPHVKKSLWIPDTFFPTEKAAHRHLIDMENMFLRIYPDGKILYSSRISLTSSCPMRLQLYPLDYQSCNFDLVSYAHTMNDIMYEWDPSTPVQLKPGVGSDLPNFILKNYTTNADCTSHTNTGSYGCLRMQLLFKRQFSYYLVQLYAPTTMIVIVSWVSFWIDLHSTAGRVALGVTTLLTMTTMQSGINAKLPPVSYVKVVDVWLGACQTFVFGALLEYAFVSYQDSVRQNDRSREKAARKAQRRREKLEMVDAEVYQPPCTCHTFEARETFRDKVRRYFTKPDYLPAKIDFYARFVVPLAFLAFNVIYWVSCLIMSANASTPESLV
Outline: (§1)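 C. elegans GluClβ (mammalian codon-optimised) in pGEMhe, mutated by QuikChange; T7 mRNA. […] Voltage clamp at −60 mV in Ca-free ND96, pH 7.5. […] Peak currents taken from baseline, normalised, averaged per concentration, and fit to Hill equation (EC50, nH).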

GluClβ A20′S = GluClβ A20′S (Caenorhabditis elegans, UniProt Q17328, A297S); experiment: as above; conditions: glutamate
Sequence of GluClβ A20′S (Q17328 23-434 A297S): as the sequence (Q17328 23-434 A294G) above, with G272A, A275S counted along it
Outline: as §1

[3] = target: T1, GluClβ with α signal peptide, T6′S, Y156F (Caenorhabditis elegans, UniProt Q17328, T283S/Y182F); experiment: as above; conditions: glutamate
T1 sequence (Q17328 23-434 Y182F/T283S): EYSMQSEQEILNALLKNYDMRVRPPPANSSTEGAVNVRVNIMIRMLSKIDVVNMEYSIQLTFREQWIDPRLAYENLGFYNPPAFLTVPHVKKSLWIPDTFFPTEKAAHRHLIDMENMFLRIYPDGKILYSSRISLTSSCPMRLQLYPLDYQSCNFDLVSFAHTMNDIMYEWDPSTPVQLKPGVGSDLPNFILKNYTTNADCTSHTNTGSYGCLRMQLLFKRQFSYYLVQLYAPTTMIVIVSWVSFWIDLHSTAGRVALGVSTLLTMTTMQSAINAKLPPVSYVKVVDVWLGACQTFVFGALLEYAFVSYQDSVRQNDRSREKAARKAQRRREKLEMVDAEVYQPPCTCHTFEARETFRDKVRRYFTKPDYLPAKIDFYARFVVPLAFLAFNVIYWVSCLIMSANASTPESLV
Outline: as §1

[4] = target: T2, GluClβ with α signal peptide, T6′S, F96TAG Phe (Caenorhabditis elegans, UniProt Q17328, T283S); experiment: two-electrode voltage clamp, Xenopus laevis oocytes, nonsense suppression; conditions: glutamate
T2 sequence (Q17328 23-434 T283S): T1 sequence (Q17328 23-434 Y182F/T283S) with F160Y
Outline: (§2)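 Site-specific TAG codon, read by 74mer THG73 tRNA ligated to dCA-acylated amino acid; NVOC removed by 5 min xenon-lamp irradiation just before injection. Oocytes coinjected with 37.5 ng mRNA plus ~1 μg/μL tRNA at 48 and 24 h pre-recording; unacylated 76mer tRNA served as read-through control.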

[5] = system: GluClβ with α signal peptide, T6′S, F96TAG F2–Phe; experiment: two-electrode voltage clamp, Xenopus laevis oocytes, nonsense suppression; conditions: glutamate
[6] = system: GluClβ with α signal peptide, T6′S, Y156TAG F3–Phe; experiment: as above; conditions: glutamate
[7] = system: GluClβ T6′S, Y206TAG F1–Phe; experiment: as above; conditions: glutamate
[8] = system: GluClβ T6′S, Y206TAG OMe–Phe; experiment: as above; conditions: glutamate
GluClβ T6′S, R59A = GluClβ T6′S, R59A (Caenorhabditis elegans, UniProt Q17328, R85A/T283S); experiment: two-electrode voltage clamp, Xenopus laevis oocytes; conditions: glutamate
Sequence of GluClβ T6′S, R59A (Q17328 23-434 R85A/T283S): as the sequence (Q17328 23-434 A294G) above, with R63A, T261S, G272A counted along it
Outline: as §1

GluClβ T6′S, R59E = GluClβ T6′S, R59E (Caenorhabditis elegans, UniProt Q17328, R85E/T283S); experiment: as above; conditions: glutamate
Sequence of GluClβ T6′S, R59E (Q17328 23-434 R85E/T283S): as the sequence (Q17328 23-434 A294G) above, with R63E, T261S, G272A counted along it
Outline: as §1

GluClβ T6′S, T203A = GluClβ T6′S, T203A (Caenorhabditis elegans, UniProt Q17328, T229A/T283S); experiment: two-electrode voltage clamp, Xenopus laevis oocytes; conditions: glutamate
Sequence of GluClβ T6′S, T203A (Q17328 23-434 T229A/T283S): as the sequence (Q17328 23-434 A294G) above, with T207A, T261S, G272A counted along it

GluClβ T6′S, N202A = GluClβ T6′S, N202A (Caenorhabditis elegans, UniProt Q17328, N228A/T283S); experiment: as above; conditions: glutamate
Sequence of GluClβ T6′S, N202A (Q17328 23-434 N228A/T283S): as the sequence (Q17328 23-434 A294G) above, with N206A, T261S, G272A counted along it

GluClβ T6′S, Y156A = GluClβ T6′S, Y156A (Caenorhabditis elegans, UniProt Q17328, T283S/Y182A); experiment: two-electrode voltage clamp, Xenopus laevis oocytes; conditions: glutamate
Sequence of GluClβ T6′S, Y156A (Q17328 23-434 Y182A/T283S): as the sequence (Q17328 23-434 A294G) above, with Y160A, T261S, G272A counted along it
Outline: as §1

GluClβ T6′S, S126A = GluClβ T6′S, S126A (Caenorhabditis elegans, UniProt Q17328, S152A/T283S); experiment: two-electrode voltage clamp, Xenopus laevis oocytes; conditions: glutamate
Sequence of GluClβ T6′S, S126A (Q17328 23-434 S152A/T283S): as the sequence (Q17328 23-434 A294G) above, with S130A, T261S, G272A counted along it

[9] = system: GluClβ with α signal sequence, T6’S, Y206 F2-Phe (3,5-F2–Phe); experiment: two-electrode voltage clamp, Xenopus laevis oocytes, nonsense suppression; conditions: glutamate; no plateau at 100 mM
Outline: as §2

GluClβ Y206 3,5-Me2-Phe = experiment: as above; conditions: glutamate
Outline: as §2

Sequence of GluClβ homomeric receptor, wild type (Caenorhabditis elegans, UniProt Q17328) (Q17328 23-434): as the sequence (Q17328 23-434 A294G) above, with G272A counted along it

Question: How did the Hill [1] turn out when `N[C@@H](CCC(=O)O)C(=O)O` [glutamate] was run?
Answer: 2.5 ± 0.2

Question: And the “concentration at which rapid desensitization occurs” value [2]?
Answer: greater than 100 mM

Question: And the EC50 (GluClβ A17′G)?
Answer: > 5000 µM

Question: What about the EC50 (GluClβ A20′S) of the same compound?
Answer: no response

Question: And the EC50 [3]?
Answer: 15000 ± 1000 µM

Question: And the Hill [3]?
Answer: 2.3 ± 0.2

Question: And the Imax [3]?
Answer: 1–5 μA

Question: What about the EC50 [4] of the same compound?
Answer: 12 ± 1 µM

Question: And the Hill [4]?
Answer: 2.8 ± 0.3

Question: And the Imax [4]?
Answer: 0.1–4 μA

Question: And the EC50 [5]?
Answer: 4.7 ± 0.1 µM

Question: What about the Hill [5] of the same compound?
Answer: 4.1 ± 0.5

Question: What about the Imax [5] of the same compound?
Answer: 0.04–1 μA

Question: What about the EC50 [6] of the same compound?
Answer: 65000 ± 5000 µM

Question: And the Hill [6]?
Answer: 1.7 ± 0.1

Question: And the Imax [6]?
Answer: 0.3–2 μA

Question: What about the EC50 [7] of the same compound?
Answer: 640 ± 10 µM

Question: And the Hill [7]?
Answer: 2.8 ± 0.1

Question: And the Imax [7]?
Answer: 0.04–0.34 μA

Question: And the EC50 [8]?
Answer: 560 ± 10 µM

Question: And the Hill [8]?
Answer: 1.8 ± 0.1

Question: And the Imax [8]?
Answer: 0.1–1.4 μA

Question: What about the EC50 (GluClβ T6′S, R59A) of the same compound?
Answer: no response

Question: And the EC50 (GluClβ T6′S, R59E)?
Answer: nonfunctional; also recorded: no response

Question: What about the EC50 (GluClβ T6′S, T203A) of the same compound?
Answer: 640 ± 10 µM

Question: And the Hill (GluClβ T6′S, T203A)?
Answer: 2.3 ± 0.1

Question: What about the Hill (GluClβ T6′S, N202A) of the same compound?
Answer: 3.3 ± 0.2

Question: What about the EC50 (GluClβ T6′S, Y156A) of the same compound?
Answer: no response

Question: And the EC50 (GluClβ T6′S, S126A)?
Answer: 4700 ± 100 µM

Question: And the Hill (GluClβ T6′S, S126A)?
Answer: 2.5 ± 0.1

Question: What about the EC50 [9] of the same compound?
Answer: > 100000 µM

Question: What about the receptor function (GluClβ Y206 3,5-Me2-Phe) of the same compound?
Answer: nonfunctional
